Measurements published in paper PMC12673082 (Nature Communications, 2025).
Values after ≈ are worked out from the molar mass of the structure shown. Values joined by “and” are separate entries in the source; they are usually repeats but may differ in a detail not shown here. Identical values can stand only once.

Tests used:
hP2X7 = molecular target: T1, hP2X7 (Homo sapiens, UniProt Q99572); assay: Whole-cell patch clamp, ATP-evoked current, transfected HEK293; type: cell-based
T1 sequence (Q99572 1-595): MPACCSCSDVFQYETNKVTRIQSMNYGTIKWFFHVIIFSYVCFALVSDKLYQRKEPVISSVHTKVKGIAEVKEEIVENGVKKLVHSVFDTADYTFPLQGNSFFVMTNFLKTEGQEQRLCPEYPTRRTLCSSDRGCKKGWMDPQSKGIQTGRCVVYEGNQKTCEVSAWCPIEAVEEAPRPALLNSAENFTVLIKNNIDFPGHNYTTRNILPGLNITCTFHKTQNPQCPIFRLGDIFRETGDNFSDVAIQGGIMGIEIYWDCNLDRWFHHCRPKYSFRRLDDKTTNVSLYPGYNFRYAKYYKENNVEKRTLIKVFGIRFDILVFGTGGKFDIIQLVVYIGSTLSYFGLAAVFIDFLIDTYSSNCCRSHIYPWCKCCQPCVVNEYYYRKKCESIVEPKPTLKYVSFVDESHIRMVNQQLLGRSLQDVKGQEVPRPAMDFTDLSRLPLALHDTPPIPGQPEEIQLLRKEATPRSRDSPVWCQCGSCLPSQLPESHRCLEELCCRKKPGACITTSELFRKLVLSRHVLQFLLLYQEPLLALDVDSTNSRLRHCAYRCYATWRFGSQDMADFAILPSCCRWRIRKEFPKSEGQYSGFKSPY

rP2X7 = molecular target: T2, rP2X7 (Rattus norvegicus, UniProt Q64663); assay: as above; type: cell-based; settings: HEK293, read-out: inhibition rate
T2 sequence (Q64663 1-595): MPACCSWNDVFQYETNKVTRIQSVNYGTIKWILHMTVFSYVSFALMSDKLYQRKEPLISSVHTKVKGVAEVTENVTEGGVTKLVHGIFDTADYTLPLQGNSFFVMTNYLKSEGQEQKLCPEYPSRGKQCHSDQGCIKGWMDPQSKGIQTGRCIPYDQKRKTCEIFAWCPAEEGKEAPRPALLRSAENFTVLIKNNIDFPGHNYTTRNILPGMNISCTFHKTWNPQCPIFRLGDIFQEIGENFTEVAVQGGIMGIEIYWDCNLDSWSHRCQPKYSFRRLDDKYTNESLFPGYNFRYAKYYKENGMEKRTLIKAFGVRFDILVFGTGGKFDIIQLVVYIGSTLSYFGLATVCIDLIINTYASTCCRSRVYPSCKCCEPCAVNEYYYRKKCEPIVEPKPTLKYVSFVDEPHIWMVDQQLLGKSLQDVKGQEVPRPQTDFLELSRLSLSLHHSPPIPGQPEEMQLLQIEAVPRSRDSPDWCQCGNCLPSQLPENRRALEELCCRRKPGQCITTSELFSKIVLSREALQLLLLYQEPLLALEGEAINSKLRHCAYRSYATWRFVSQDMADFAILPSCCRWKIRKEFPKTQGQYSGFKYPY

hP2X1 = hP2X1 (Homo sapiens, UniProt P51575); assay: as above; type: cell-based; settings: HEK293, read-out: inhibition rate
hP2X3 = hP2X3 (Homo sapiens, UniProt P56373); assay: Nystatin-perforated patch recording, ATP-evoked current, HEK293; type: cell-based; settings: HEK293, read-out: inhibition rate
hP2X4 = hP2X4 (Homo sapiens, UniProt Q99571); assay: as above; type: cell-based; settings: HEK293, read-out: inhibition rate
mP2X7 A312V = molecular target: T3, mP2X7 A312V (Mus musculus, UniProt Q9Z1M0, A312V); assay: Whole-cell patch clamp, mP2X7 mutant; type: cell-based
T3 sequence (Q9Z1M0 1-595 A312V): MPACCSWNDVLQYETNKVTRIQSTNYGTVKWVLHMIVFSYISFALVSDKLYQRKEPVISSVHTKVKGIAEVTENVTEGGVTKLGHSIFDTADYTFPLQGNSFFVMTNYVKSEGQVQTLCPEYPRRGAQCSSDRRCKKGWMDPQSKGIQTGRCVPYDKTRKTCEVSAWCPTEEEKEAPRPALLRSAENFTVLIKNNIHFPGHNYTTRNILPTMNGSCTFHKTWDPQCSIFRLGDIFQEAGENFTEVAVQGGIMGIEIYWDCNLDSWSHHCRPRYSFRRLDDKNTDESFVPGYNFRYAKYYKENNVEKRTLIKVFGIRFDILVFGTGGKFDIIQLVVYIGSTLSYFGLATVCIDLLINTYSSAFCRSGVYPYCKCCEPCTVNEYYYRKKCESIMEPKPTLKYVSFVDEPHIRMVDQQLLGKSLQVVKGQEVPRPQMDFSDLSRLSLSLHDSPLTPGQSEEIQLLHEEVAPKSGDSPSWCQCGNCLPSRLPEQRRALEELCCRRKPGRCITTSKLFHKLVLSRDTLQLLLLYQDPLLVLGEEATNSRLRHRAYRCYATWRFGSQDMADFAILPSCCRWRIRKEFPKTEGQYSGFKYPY

mP2X7 Y108F/A312V = mP2X7 Y108F/A312V (Mus musculus, UniProt Q9Z1M0, A312V/Y108F); assay: Whole-cell patch clamp, mP2X7 mutant; type: cell-based; settings: 1 μM
pdP2X7 K297R = assay: Whole-cell patch clamp, pdP2X7 mutant; type: cell-based, giant panda; settings: pd7K297R, 30 μM
P2rx7+/+ mice = assay: Murine full-thickness wound infection model; type: in vivo, mouse; settings: 7.5 mg/ml, 50 μL s.c. twice daily, 7 days, vs control solvent
Procedure, shortened: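 WT C57BL/6J mice (8–10 weeks) were anesthetized, their backs shaved and iodine-disinfected, and a 6 mm punch wound made. 20 μL S. aureus (1×10^7 CFU/ml, saline-washed) was applied to the wound. After 24 h of infection, mice were randomized to test compound (7.5 mg/ml, 50 μL) or vehicle (20% sulfobutylether-β-cyclodextrin in saline), given s.c. around the wound twice daily for 7 days. Wound area was imaged daily and quantified. Data are mean ± SEM.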

[1] = Maximal soluble concentration in recording solution; type: physicochemical
pdP2X7 F88A = pdP2X7 F88A (Ailuropoda melanoleuca, UniProt G1M6C4, F89A); settings: pd7 F88A, 10 μM
pdP2X7 M105F = pdP2X7 M105F (Ailuropoda melanoleuca, UniProt G1M6C4, M106F); settings: pd7 M105F, 10 μM
pdP2X7 Y298F = pdP2X7 Y298F (Ailuropoda melanoleuca, UniProt G1M6C4, Y299F); settings: pd7 Y298F, 10 μM
pdP2X7 P96G = pdP2X7 P96G (Ailuropoda melanoleuca, UniProt G1M6C4, P97G); assay: cell-based
pdP2X7 E305F = pdP2X7 E305F (Ailuropoda melanoleuca, UniProt G1M6C4, E306F); assay: cell-based
pdP2X7 E305F, sequence (G1M6C4 2-595 E306F): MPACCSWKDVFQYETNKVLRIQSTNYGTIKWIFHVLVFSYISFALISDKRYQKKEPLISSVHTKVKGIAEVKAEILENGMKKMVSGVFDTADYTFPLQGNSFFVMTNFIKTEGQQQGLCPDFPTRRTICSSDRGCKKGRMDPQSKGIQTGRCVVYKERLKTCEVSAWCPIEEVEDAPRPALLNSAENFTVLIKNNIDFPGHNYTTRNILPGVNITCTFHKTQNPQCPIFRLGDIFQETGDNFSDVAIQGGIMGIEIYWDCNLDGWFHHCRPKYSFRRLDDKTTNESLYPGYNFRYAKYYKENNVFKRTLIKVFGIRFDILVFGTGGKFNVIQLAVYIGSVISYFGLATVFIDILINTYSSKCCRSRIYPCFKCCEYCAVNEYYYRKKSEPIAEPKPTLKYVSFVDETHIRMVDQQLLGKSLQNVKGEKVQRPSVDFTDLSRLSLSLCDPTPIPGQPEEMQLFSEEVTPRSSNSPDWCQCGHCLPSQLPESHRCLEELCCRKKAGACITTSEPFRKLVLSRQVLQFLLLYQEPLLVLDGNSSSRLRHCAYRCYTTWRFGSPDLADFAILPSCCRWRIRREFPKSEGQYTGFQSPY

pdP2X7 F88A, sequence (G1M6C4 2-595 F89A): as the sequence (G1M6C4 2-595 E306F) above, with F88A, F305E counted along it
pdP2X7 Y298F, sequence (G1M6C4 2-606 Y299F): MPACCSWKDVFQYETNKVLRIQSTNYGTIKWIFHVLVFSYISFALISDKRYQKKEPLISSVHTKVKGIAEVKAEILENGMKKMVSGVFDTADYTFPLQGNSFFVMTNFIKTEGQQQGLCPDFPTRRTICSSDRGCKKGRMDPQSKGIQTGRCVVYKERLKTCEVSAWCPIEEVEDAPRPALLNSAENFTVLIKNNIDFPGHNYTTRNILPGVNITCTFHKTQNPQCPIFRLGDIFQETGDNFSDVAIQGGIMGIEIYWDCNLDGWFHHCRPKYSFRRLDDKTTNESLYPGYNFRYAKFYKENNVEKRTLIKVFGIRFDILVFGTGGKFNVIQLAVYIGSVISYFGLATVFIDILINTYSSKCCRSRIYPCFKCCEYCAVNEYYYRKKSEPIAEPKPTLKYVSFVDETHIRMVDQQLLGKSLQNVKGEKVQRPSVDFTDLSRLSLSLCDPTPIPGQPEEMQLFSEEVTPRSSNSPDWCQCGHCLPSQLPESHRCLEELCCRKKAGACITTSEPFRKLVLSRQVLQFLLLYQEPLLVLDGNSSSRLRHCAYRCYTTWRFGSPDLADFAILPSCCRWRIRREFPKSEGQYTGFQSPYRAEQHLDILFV
mP2X7 Y108F/A312V, sequence (Q9Z1M0 whole entry Y108F/A312V): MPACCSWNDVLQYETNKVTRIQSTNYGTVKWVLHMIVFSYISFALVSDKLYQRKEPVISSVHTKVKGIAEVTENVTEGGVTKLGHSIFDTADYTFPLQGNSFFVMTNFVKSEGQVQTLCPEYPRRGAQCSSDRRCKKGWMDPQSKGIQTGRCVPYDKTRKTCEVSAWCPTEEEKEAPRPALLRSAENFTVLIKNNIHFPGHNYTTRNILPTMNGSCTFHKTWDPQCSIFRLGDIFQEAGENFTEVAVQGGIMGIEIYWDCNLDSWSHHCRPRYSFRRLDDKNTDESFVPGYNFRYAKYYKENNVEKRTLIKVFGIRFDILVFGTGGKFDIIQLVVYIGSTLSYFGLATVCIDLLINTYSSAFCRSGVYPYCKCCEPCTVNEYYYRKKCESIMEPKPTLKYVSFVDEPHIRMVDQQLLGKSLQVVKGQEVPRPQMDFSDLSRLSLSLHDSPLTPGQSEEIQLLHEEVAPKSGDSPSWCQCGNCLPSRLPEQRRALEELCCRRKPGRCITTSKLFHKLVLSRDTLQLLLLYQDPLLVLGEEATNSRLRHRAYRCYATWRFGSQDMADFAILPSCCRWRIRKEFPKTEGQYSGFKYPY
pdP2X7 M105F, sequence (G1M6C4 2-595 M106F): as the sequence (G1M6C4 2-595 E306F) above, with M105F, F305E counted along it
hP2X4, sequence (Q99571 whole entry): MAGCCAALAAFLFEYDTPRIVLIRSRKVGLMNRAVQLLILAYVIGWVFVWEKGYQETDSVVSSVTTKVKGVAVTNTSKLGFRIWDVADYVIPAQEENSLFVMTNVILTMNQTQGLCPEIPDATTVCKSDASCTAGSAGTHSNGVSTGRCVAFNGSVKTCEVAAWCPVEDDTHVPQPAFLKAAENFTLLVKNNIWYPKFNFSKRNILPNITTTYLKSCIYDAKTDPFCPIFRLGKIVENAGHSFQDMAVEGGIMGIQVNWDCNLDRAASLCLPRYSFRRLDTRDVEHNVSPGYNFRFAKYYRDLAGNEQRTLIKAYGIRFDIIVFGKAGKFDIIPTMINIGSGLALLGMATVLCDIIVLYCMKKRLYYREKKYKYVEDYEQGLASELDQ
pdP2X7 P96G, sequence (G1M6C4 2-595 P97G): as the sequence (G1M6C4 2-595 E306F) above, with P96G, F305E counted along it
hP2X3, sequence (P56373 whole entry): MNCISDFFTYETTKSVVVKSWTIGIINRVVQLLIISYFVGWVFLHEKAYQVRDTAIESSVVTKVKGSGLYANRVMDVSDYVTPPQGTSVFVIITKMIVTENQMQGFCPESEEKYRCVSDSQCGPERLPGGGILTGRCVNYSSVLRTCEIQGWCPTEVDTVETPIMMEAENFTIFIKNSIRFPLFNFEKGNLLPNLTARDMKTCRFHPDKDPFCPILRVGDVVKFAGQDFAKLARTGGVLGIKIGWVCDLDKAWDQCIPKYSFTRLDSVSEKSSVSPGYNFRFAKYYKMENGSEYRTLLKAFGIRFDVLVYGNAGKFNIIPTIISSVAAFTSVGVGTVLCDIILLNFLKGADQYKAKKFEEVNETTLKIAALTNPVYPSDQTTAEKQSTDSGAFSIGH
hP2X1, sequence (P51575 whole entry): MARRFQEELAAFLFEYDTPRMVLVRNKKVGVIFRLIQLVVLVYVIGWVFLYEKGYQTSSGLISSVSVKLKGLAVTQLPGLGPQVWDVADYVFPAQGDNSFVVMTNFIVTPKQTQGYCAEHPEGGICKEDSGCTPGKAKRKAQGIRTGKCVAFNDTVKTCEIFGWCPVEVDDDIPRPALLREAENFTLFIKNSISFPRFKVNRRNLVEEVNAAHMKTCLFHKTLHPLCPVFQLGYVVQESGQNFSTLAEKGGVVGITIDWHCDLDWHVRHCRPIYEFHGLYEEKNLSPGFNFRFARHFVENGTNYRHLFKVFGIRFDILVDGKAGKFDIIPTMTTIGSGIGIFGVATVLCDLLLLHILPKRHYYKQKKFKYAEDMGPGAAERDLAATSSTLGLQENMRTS

With C=CC[C@@H]1c2ccc(OC)c(OC)c2CN2CCc3cc4c(cc3[C@H]12)OCO4 [PSFL1191, (13R,13aS)-13-allyl-9,10-dimethoxy-5,8,13,13a-tetrahydro-6H-1,3dioxolo[4,5-g]isoquinolino[3,2-a]isoquinoline] the IC50 (hP2X7) was 248 ± 17 nM, the “fold difference in affinity for hP2X7 between PSFL1191 and PSFL1190” value (hP2X7) was ~50 fold and > 50 fold and the inhibition at 30 µM (rP2X7) was 4.94 ± 1.43%. The inhibition at 30 µM (hP2X1) was -8.35 ± 4.49%, the inhibition at 30 µM (hP2X3) was 20.6 ± 6.4% and the inhibition at 30 µM (hP2X4) was -17.6 ± 9%. The IC50 (mP2X7 A312V) was 908 ± 26 nM, the “fold increase of inhibition compared to m7WT” value (mP2X7 A312V; mP2X7 A312V, 1 μM) was ~ 21 fold and 21 fold and the “fold increase of inhibition compared to m7WT” value (mP2X7 Y108F/A312V) was ~26 fold. The inhibition rate (pdP2X7 K297R) was ≤ 50%, the “wound healing (wound area)” value (P2rx7+/+ mice) was “did not influence the wound healing rate” and the solubility [1] was 30 µM (≈ 11.4 µg/mL). The “inhibitory effect on ATP (1 mM)-induced activation (inhibition ratio)” value (shortened to “inhibitory effect on ATP … (inhibition ratio)”) (pdP2X7 F88A) was “significantly attenuated”, the “inhibitory effect on ATP … (inhibition ratio)” value (pdP2X7 M105F) was “significantly attenuated” and the “inhibitory effect on ATP … (inhibition ratio)” value (pdP2X7 Y298F) was “significantly attenuated”. The IC50 (pdP2X7 P96G) was 8060 nM and the IC50 (pdP2X7 E305F) was 1570 ± 360 nM.
